Here are results for one compound from ChEMBL document CHEMBL2069294, “Synthesis and evaluation of hybrid drugs for a potential HIV/AIDS-malaria combination therapy” (Bioorg Med Chem, 2012).

The subject of series [1] is Plasma. As to the kind of experiment: Drug metabolism in C57/BL6 mouse plasma assessed as azidothymidine level at 20 mg/kg, po dissolved in Pheroid formulation. In kind it is ADME, organism-based. Also on record: dose 20 mg/kg, route oral. Conditions: in vivo. A digest of the protocol:
(§1)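 Male C57/BL6 mice given 20 mg/kg by oral gavage (200 µl) in 10% DMSO (resuspended precipitate) or Pheroid vesicles; tail blood at 30–480 min (DMSO) or 10–420 min (Pheroid), plasma separated; parent, AZT and DHA quantified by LC–MS/MS after acetonitrile extraction with deoxythymidine internal standard, calibration in plasma.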

Series [2] relates to Plasmodium falciparum. Kind of series: Antiplasmodial activity against drug resistant Plasmodium falciparum Dd2 ring stage cells assessed as reduction parasitemia by Malstat assay. In kind it is functional, organism-based.
Series [3] deals with Plasma. As to the kind of experiment: Drug metabolism in C57/BL6 mouse plasma assessed as azidothymidine level at 20 mg/kg, po dissolved in 10% DMSO. Also on record: dose 20 mg/kg, route oral. In kind it is ADME, organism-based. Conditions: in vivo. Put shortly:
as §1

Series [4] in a line: Prodrug release in buffer assessed as dihydroartemisinin level. In kind it is physicochemical.
The test system of another series is HeLa. As to the kind of experiment: Cytotoxicity against human HeLa cells by MTT assay. In kind it is cell-based. Put shortly: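 MTT reduction assay on HeLa cells (DMEM, 10% heat-inactivated FCS) with serial dilutions; CC50 taken as concentration giving 50% growth inhibition, ± SEM.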
Background: Tetrazolium dyes change colour on reduction, which living cells bring about.

Series [5] can be described thus: Drug metabolism in C57/BL6 mouse liver microsomes measured after 15 mins. In kind it is ADME, Microsome. Particulars: read-out: Drug metabolism. Put shortly:
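Compound at 1 µM final incubated at 37 °C with mouse liver microsomes (0.2 mg/ml protein) in phosphate buffer pH 7.4; started with 1 mM NADPH; aliquots at 0, 15, 30, 45 min quenched in cold acetonitrile; parent remaining (% of time zero) and released AZT/DHA measured by LC–MS/MS.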
A general note: Microsomes from liver hold many membrane-bound enzymes, among them those of drug oxidation.

A short description of series [6]: Selectivity index, ratio of CC50 for human HeLa cells to IC50 for VSV-G pseudotyped HIV1 lentiviral particles. In kind it is functional. A digest of the protocol:
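Ratio of HeLa MTT CC50 to IC50 in the 48 h VSV-G-pseudotyped HIV-1 reporter assay in HeLa cells.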

The test system of series [7] is Plasma. Kind of series: Drug metabolism in C57/BL6 mouse plasma assessed as dihydroartemisinin level at 20 mg/kg, po dissolved in 10% DMSO. In kind it is ADME, organism-based. Also on record: dose 20 mg/kg, route oral. Particulars: in vivo. Put shortly: as §1
Series [8] relates to Blood. As to the kind of experiment: Drug metabolism in C57/BL6 mouse blood assessed as dihydroartemisinin level at 20 mg/kg, po dissolved in Pheroid formulation. In kind it is ADME, organism-based. Also on record: dose 20 mg/kg, route oral. Particulars: in vivo. A digest of the protocol:
as §1

The test system of series [9] is Blood. As to the kind of experiment: Drug metabolism in C57/BL6 mouse blood assessed as azidothymidine level at 20 mg/kg, po dissolved in 10% DMSO. In kind it is ADME, organism-based. Also on record: dose 20 mg/kg, route oral. Conditions: in vivo. A digest of the protocol:
as §1

Series [10] concerns Blood. As to the kind of experiment: Drug metabolism in C57/BL6 mouse blood assessed as azidothymidine level at 20 mg/kg, po dissolved in Pheroid formulation. In kind it is ADME, organism-based. Also on record: dose 20 mg/kg, route oral. Particulars: in vivo. Put shortly:
as §1

The next series has as its system Mus musculus. Kind of series: Toxicity in Plasmodium […] N infected in C57/BL6 mouse assessed as parasitemia at 20 mg/kg, po dosed 30 mins post parasite infection and same dose repeated on days 1, 2 and 3 post infection measured on parasitemia day 2 to 7. In kind it is organism-based. Also on record: dose 20 mg/kg, route oral. Conditions: in vivo, 0.5 h. Put shortly:
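Infected mice dosed orally at 20 mg/kg on days 0–3 (first dose 30 min after intraperitoneal infection); death of treated infected mice before day 6 counted as toxic death; parasitemia followed on Giemsa smears to day 7.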

Series [11] is described as follows: Selectivity index, ratio of CC50 for human HeLa cells to IC50 for Plasmodium falciparum Dd2 ring stage cells. In kind it is functional. A digest of the protocol:
(§2)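 Ratio of HeLa MTT CC50 to Malstat IC50 against the stated P. falciparum strain (ring-stage, triplicate, 1% parasitemia).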

Series [12] can be described thus: Cmax in C57/BL6 mouse plasma at 20 mg/kg, po dissolved in Pheroid formulation. In kind it is ADME, organism-based. Also on record: dose 20 mg/kg, route oral. A digest of the protocol:
as §1

The subject of series [13] is Blood. Kind of series: Drug metabolism in C57/BL6 mouse blood assessed as dihydroartemisinin level at 20 mg/kg, po dissolved in 10% DMSO. Also on record: dose 20 mg/kg, route oral. Conditions: in vivo. In kind it is ADME, organism-based. Put shortly: as §1
Series [14] is described as follows: Prodrug release in buffer assessed as azidothymidine level. In kind it is physicochemical.
Series [15] relates to Human immunodeficiency virus 1. As to the kind of experiment: Antiviral activity against VSV-G pseudotyped HIV1 lentiviral particles infected in human HeLa cells incubated for 48 hrs by spectrofluorometry. In kind it is functional, organism-based. Particulars: Human immunodeficiency virus 1, HeLa, 48 h; read-out: IC50.
Series [16] relates to Plasma. Kind of series: Drug metabolism in C57/BL6 mouse plasma assessed as dihydroartemisinin level at 20 mg/kg, po dissolved in Pheroid formulation. In kind it is ADME, organism-based. Also on record: dose 20 mg/kg, route oral. Conditions: in vivo. Put shortly:
as §1

Series [17] relates to Human immunodeficiency virus 1. Kind of series: Antiviral activity against HIV1 NL43 infected din human MT4 cells pre-incubated in presence of compound for 48 hrs followed by TZM cells infection with compound treated virus supernatant by X-gal staining based microscopy. In kind it is functional, organism-based. Conditions: Human immunodeficiency virus 1, NL43, TZM. Put shortly: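 MT4 co-culture with NL43 HIV-1 preincubated 4 h at 37 °C, then compounds in DMSO added at six concentrations for 48 h; cell-free supernatant used to infect TZM cells in triplicate; after 2 days cells fixed (acetone/ethanol), X-Gal stained 2–4 h, blue cells counted; uninfected and untreated-infected wells set as 100% and 0% activity.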

The nature of series [18]: Selectivity index, ratio of CC50 for human HeLa cells to IC50 for Plasmodium falciparum 3D7 ring stage cells. In kind it is functional. A digest of the protocol:
as §2

Series [19] concerns Plasmodium falciparum. Kind of series: Antiplasmodial activity against Plasmodium falciparum 3D7 ring stage cells assessed as reduction parasitemia by Malstat assay. In kind it is functional, organism-based. Particulars: Plasmodium falciparum, 3D7; read-out: IC50.
Series [20] has as its system Plasmodium falciparum. Kind of series: Antiplasmodial activity against Plasmodium falciparum NF54 assessed as reduction in stage IV and V gametocyte formation at IC50 level incubated for 48 hrs measured 7 days post compound wash by Giemsa staining. In kind it is functional, organism-based.

SMILES strings stand for the structures. The source made the active and inactive calls. The rule behind the calls is not given here. Some results are limits rather than exact numbers.

What is called IC50 is the concentration needed to halve the response being measured. Usually Cmax stands for the highest concentration seen after dosing. Take `Cc1cn([C@H]2C[C@H](N=[N+]=[N-])[C@@H](CO[C@H]3O[C@@H]4O[C@@]5(C)CC[C@H]6[C@H](C)CC[C@@H]([C@H]3C)[C@@]46OO5)O2)c(=O)[nH]c1=O`: the Drug metabolism entry is “Active” with Plasma [1]; “Not Active” with Plasma [3]; “Not Active” in series [4]; “Active” in the series on Plasma [7]; “Not Active” in the series with Blood [8]; “Active” in the series on Blood [9]. Moreover, the Drug metabolism result in the series on Blood [10] was “Active”; with Blood [13], “Not Active”; in series [14] it was “Active”; in the series with Plasma [16] it was “Active”. The IC50 with Plasmodium falciparum [2] is 10 nM; in the series on HeLa, above 100000 nM; in series [15], 2860 nM; in series [17], 486 nM; in the series with Plasmodium falciparum [19], 30 nM. Besides, the metabolised at 0.25 h in series [5] is above 90%. Besides, the “Ratio CC50/IC50” value in series [6] is above 35; in [11], above 10000; in [18], above 3333.3. For the same compound, the Activity result with Mus musculus is recorded as “Non-toxic”. Further, the Cmax in series [12] is 40 ng/mL. Moreover, in the series with Plasmodium falciparum [20], the inhibition result is “Active”.
